The values that follow come from PubChem BioAssay AID2298 (NMMLSC, 2010).

The target in the assay is Regulator of G-protein signaling 16 (Homo sapiens) (UniProt O15492). Kind of assay: small molecules altering RGS16 interaction with Galphao – biochemical, multiplexed bead flow cytometry, SAR compounds, SAR follow-up (AID 2298). The settings on record: bead-based flow cytometry, AF488-Galphao binding to RGS16; for Ki: measured here: Ki derived from EC50, inhibitors. An outline of the steps: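 Times – Bead–Galphao binding incubation 30–90 min, room temperature · Test system – biotinylated RGS16 on colour-coded streptavidin beads, multiplexed with other RGS beads · Doses – Nine-point threefold dilution series of compound · Detection – flow cytometry, median FL1 fluorescence per bead set · Read-out basis – variable-slope logistic EC50, converted to Ki using Kd 30 nM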
In general terms: Flow cytometry measures light scatter and fluorescence of single cells or particles in a stream.

Chain of Regulator of G-protein signaling 16 (Homo sapiens) (O15492 whole entry, looked up): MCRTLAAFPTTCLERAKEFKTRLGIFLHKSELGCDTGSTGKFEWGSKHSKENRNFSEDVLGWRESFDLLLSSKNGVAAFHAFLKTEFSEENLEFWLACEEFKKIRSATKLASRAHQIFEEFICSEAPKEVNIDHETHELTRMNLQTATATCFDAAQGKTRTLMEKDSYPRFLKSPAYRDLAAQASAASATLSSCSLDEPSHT

`CN=c1scc(C)n1/N=C/c1ccc(O)c(O)c1O` had an inhibition constant (Ki) of 410 nM. The same measure, in the same setting: to `CCN(CC)S(=O)(=O)c1cccc(-c2n[nH]c(=S)n2/N=C/c2ccc(C(=O)OC)cc2)c1` belongs 760 nM.

With `O=C(NCCCN1CCOCC1)c1sc2cc([N+](=O)[O-])ccc2c1Cl`, the Ki amounted to 270 nM. Same read-out and setting: to `CCC(=O)NC(c1ccc(C)cc1)c1cc([N+](=O)[O-])c2cccnc2c1O` (centres undefined) belongs 4240 nM. On the same count and under the same terms, to `Cc1cccc(N2CCN(C(=O)COc3nsc4nc(C)cc(C)c34)CC2C)c1` (centres undefined) belongs 1160 nM; to `CC(NC(=O)c1sc2cc([N+](=O)[O-])ccc2c1Cl)C(C)(C)C` (centres undefined), 170 nM; to `CN1CCN(C2=C(Cl)C(=O)C(c3cnc(N4CCCCC4)s3)=C(Cl)C2=O)CC1`, 20 nM. Still for that read-out and setting: to `COc1ccc(C2=CC(=O)C=CC2=O)cc1` belongs 120 nM; to `Cc1cc(Cl)ccc1N=c1ssnc1Cl`, 40 nM; to `COC(=O)CCC(=O)Nc1sc(C)c(C)c1C(N)=O`, 1140 nM. `Cc1[nH]n(-c2ccccc2)c(=S)c1C=Nc1cccc([N+](=O)[O-])c1` returned an inhibitory constant (Ki) of 40 nM. Consider `O=C(Cc1csc(N2CCOCC2)n1)N/N=C/c1ccc(O)c(O)c1O`, for which the inhibition constant Ki stood at 670 nM. On the same count and under the same terms, to `O=c1c2ccccc2sn1-c1ccc(S(=O)(=O)N2CCCC2)cc1` belongs 20 nM; to `Cc1cccc(N2CCN(C(=O)Cn3sc4nc(C)cc(C)c4c3=O)CC2C)c1` (centres undefined), 90 nM; to `CCN(CC)S(=O)(=O)c1cccc(C(=O)N/N=C/c2ccc(O)c(O)c2O)c1`, 480 nM. `CC(=O)OCCCNc1cc(Sc2nc3ccccc3s2)c2nonc2c1[N+](=O)[O-]` yielded a Ki of 220 nM. Still for that read-out and setting: to `CC1(C)OC(=O)C(=Cc2ccc(-c3ccc(S(N)(=O)=O)cc3)o2)C(=O)O1` belongs 2840 nM; to `O=C(COc1ccccc1C(=O)N/N=C/c1ccc(O)c(O)c1)N/N=C/c1ccc(O)c(O)c1`, 90 nM. As to `NS(=O)(=O)c1ccc(N/N=C/c2ccc(O)c(O)c2O)c([N+](=O)[O-])c1`, the 50% effective concentration (EC50) is 29 nM and the Ki is 20 nM.

The compound `O=C1C(Cl)=C(N2CCCCC2)C(=O)C(Cl)=C1c1cnc(N2CCCCC2)s1` came in with a Ki of 100 nM. This counts as sub-micromolar. Compound `CCN=c1scc(C)n1/N=C/c1ccc(O)c(O)c1O` came in with a Ki of 850 nM. `Cc1[nH]n(-c2ccccc2)c(=S)c1C=NCCCN=Cc1c(C)[nH]n(-c2ccccc2)c1=S` returned a Ki of 330 nM. Still for that read-out and setting: to `CCOC(=O)c1sc(NC(=O)CSc2nnc(Cc3ccccc3)o2)c(C#N)c1C` belongs 580 nM.

As a reminder, the Ki is the dissociation constant of the complex between target and ligand, obtained from inhibition or displacement. Higher therefore signals weaker binding. Usually EC50 stands for the concentration that produces a half-maximal response.
